{"source": "paper PMC6686180", "about": "(Biochemistry, 2018)", "molecules": {"B1": {"name": "RhoA CaaX only peptide (5fam-GCLVL) (peptide)", "peptide": "5FAM-GCLVL"}, "B2": {"name": "SmgGDS-558: human SmgGDS 558-amino acid splice variant with 12 armadillo repeats (UniProt P52306–2) (protein)", "chain": "MDNLSDTLKKLKITAVDKTEDSLEGCLDCLLQALAQNNTETSEKIQASGILQLFASLLTPQSSCKAKVANIIAEVAKNEFMRIPCVDAGLISPLVQLLNSKDQEVLLQTGRALGNICYDSHSLQAQLINMGVIPTLVKLLGIHCQNAALTEMCLVAFGNLAELESSKEQFASTNIAEELVKLFKKQIEHDKREMIFEVLAPLAENDAIKLQLVEAGLVECLLEIVQQKVDSDKEDDITELKTGSDLMVLLLLGDESMQKLFEGGKGSVFQRVLSWIPSNNHQLQLAGALAIANFARNDANCIHMVDNGIVEKLMDLLDRHVEDGNVTVQHAALSALRNLAIPVINKAKMLSAGVTEAVLKFLKSEMPPVQFKLLGTLRMLIDAQAEAAEQLGKNVKLVERLVEWCEAKDHAGVMGESNRLLSALIRHSKSKDVIKTIVQSGGIKHLVTMATSEHVIMQNEALVALALIAALELGTAEKDLESAKLVQILHRLLADERSAPEIKYNSMVLICALMGSECLHKEVQDLAFLDVVSKLRSHENKSVAQQASLTEQRLTVES", "modifications": "left off: His6-tev, end not stated, state not stated"}, "B3": {"name": "SmgGDS-607 (natural protein)", "chain": "MDNLSDTLKKLKITAVDKTEDSLEGCLDCLLQALAQNNTETSEKIQASGILQLFASLLTPQSSCKAKVANIIAEVAKNEFMRIPCVDAGLISPLVQLLNSKDQEVLLQTGRALGNICYDSHEGRSAVDQAGGAQIVIDHLRSLCSITDPANEKLLTVFCGMLMNYSNENDSLQAQLINMGVIPTLVKLLGIHCQNAALTEMCLVAFGNLAELESSKEQFASTNIAEELVKLFKKQIEHDKREMIFEVLAPLAENDAIKLQLVEAGLVECLLEIVQQKVDSDKEDDITELKTGSDLMVLLLLGDESMQKLFEGGKGSVFQRVLSWIPSNNHQLQLAGALAIANFARNDANCIHMVDNGIVEKLMDLLDRHVEDGNVTVQHAALSALRNLAIPVINKAKMLSAGVTEAVLKFLKSEMPPVQFKLLGTLRMLIDAQAEAAEQLGKNVKLVERLVEWCEAKDHAGVMGESNRLLSALIRHSKSKDVIKTIVQSGGIKHLVTMATSEHVIMQNEALVALALIAALELGTAEKDLESAKLVQILHRLLADERSAPEIKYNSMVLICALMGSECLHKEVQDLAFLDVVSKLRSHENKSVAQQASLTEQRLTVES"}, "B4": {"name": "SmgGDS-607: human SmgGDS 607-amino acid splice variant with one additional armadillo repeat (UniProt P52306–1) (protein)", "chain": "B3 chain", "modifications": "left off: His6-tev, end not stated, state not stated"}}, "key": {"SmgGDS-607": {"system": "SmgGDS-607", "settings": "non-farnesylated versus farnesylated RhoA; cited from earlier work"}, "GGTase-I [1]": {"system": "GGTase-I", "settings": "cited from earlier work"}, "GGTase-I [2]": {"target": "T1, GGTase-I (Rattus norvegicus, UniProt P53610+Q04631)", "T1 sequence (P53610 whole entry, one chain of several)": "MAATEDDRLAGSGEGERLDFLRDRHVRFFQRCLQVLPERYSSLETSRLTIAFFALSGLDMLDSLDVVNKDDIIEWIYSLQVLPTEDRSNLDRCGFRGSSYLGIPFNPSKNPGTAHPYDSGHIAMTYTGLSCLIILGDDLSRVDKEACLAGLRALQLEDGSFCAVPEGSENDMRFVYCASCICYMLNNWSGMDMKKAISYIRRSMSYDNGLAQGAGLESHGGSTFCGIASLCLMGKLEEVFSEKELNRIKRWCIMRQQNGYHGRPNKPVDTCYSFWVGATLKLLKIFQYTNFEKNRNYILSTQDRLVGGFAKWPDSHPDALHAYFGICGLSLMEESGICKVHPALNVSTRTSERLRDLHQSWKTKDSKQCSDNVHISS", "assay": "Radiolabel prenylation assay: GGTase-I-catalyzed geranylgeranylation of RhoA", "assay_type": "biochemical", "settings": "for effect of nucleotide on initial rate of RhoA geranylgeranylation / effect of nucleotide on endpoint level of incorporated isoprenoid: 25 μM GTP or GDP, RhoA 1.3 μM, GGTase-I 5 nM, without SmgGDS; for effect of nucleotide on initial rate of RhoA geranylgeranylation: 3H-GGPP 9 μM; for effect of nucleotide on endpoint level of incorporated isoprenoid: incubation 2 hr"}, "RhoA [3]": {"system": "RhoA", "assay": "Radiolabel prenylation assay of RhoA with SmgGDS-607", "assay_type": "biochemical, human"}, "[4]": {"target": "RhoA 13mer (5-fam-…) (human)", "assay": "fluorescence polarisation"}, "[5]": {"target": "RhoA CaaX only peptide (5fam-GCLVL) (human)", "assay": "fluorescence polarisation"}, "SmgGDS": {"system": "SmgGDS", "settings": "cells, cited from earlier work"}, "FTase [6]": {"system": "FTase", "settings": "addition of GDP or GTPγS; cited from earlier work"}, "[7]": {"target": "geranylgeranylated RhoA 13mer peptide (human)", "assay": "fluorescence polarisation"}, "GGTase-I [8]": {"target": "T1, GGTase-I", "assay": "Peptide prenylation assay", "assay_type": "biochemical", "settings": "GGTase-I 10 nM; for effect on GGTase-I activity with peptide substrate: 5 μM SmgGDS, dansyl-GCLVL, saturating GGPP (10 μM)", "outline": "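GGTase-I (10 nM) and 10 μM GGPP were incubated at 30°C with varied dansyl-GCLVL (RhoA CaaX peptide), with or without SmgGDS (5 μM final) or GDP/GTP (30 μM final). Prenylation-dependent fluorescence (ex 340/em 520 nm) was read every 40 s for 2 h. Initial slopes were converted to velocity, and kcat and KM came from Michaelis-Menten fits of V/E.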"}, "[9]": {"target": "biotinylated SmgGDS-607 (human) (UniProt P52306)", "assay": "BLI"}, "[10]": {"target": "biotinylated SmgGDS-607 (human) (UniProt P52306)", "assay": "BLI", "remark": "listed apart in the source"}, "RhoA [11]": {"target": "RhoA", "settings": "read-out: Kd of RhoA for GTPγS; with Mg^2+; cited from earlier work"}, "FTase [12]": {"target": "FTase", "settings": "FTase binding; cited from earlier work"}, "SmgGDS-558": {"target": "T2, SmgGDS-558 (human, UniProt P52306-2 1-558)", "T2 sequence (looked up)": "B2 chain", "assay": "fluorescence polarisation"}, "RhoA (human)": {"target": "RhoA (human)", "assay": "inhibition of radiolabel prenylation"}, "[13]": {"settings": "Buffer (no additive), GGPP 10 μM, 30°C, fluorescence"}}, "note": "Where two headings read alike, the source gives them in different places. Ends that are not written are not given here. * marks the point of attachment. 5FAM = O=C1OC2(c3ccc(O)cc3Oc3cc(O)ccc32)c2ccc(C(=O)*)cc21", "data": [{"molecule": "non-farnesylated RhoA: non-farnesylated RhoA of the recent structural study", "values": [{"measurement": "affinity for SmgGDS-607", "setting": "SmgGDS-607", "value": "had higher affinity for SmgGDS-607 than farnesylated RhoA"}]}, {"molecule": "CC(C)=CCC/C(C)=C/CC/C(C)=C/CC/C(C)=C/COP(=O)(O)OP(=O)(O)O", "note": "[GGPP, geranylgeranyl pyrophosphate]", "values": [{"measurement": "Km", "setting": "GGTase-I [1]; GGTase-I KM for GGPP", "value": 0.003, "unit": "µM"}]}, {"molecule": "Nc1nc2c(ncn2[C@@H]2O[C@H](COP(=O)(O)OP(=O)(O)OP(=O)(O)O)[C@@H](O)[C@H]2O)c(=O)[nH]1", "note": "[GTP]", "values": [{"measurement": "effect of nucleotide on initial rate of RhoA geranylgeranylation", "setting": "GGTase-I [2]", "value": "No difference was observed"}, {"measurement": "effect of nucleotide on endpoint level of incorporated isoprenoid", "setting": "GGTase-I [2]", "value": "no significant difference"}, {"measurement": "restoration of RhoA geranylgeranylation at saturating GTP", "setting": "RhoA [3]; 5 μM SmgGDS-607, versus level in absence of SmgGDS-607, RhoA 3 μM", "value": "do not restore RhoA geranylgeranylation to the level observed in the absence of SmgGDS-607"}, {"measurement": "concentration of GTP required to reach saturating RhoA geranylgeranylation", "setting": "RhoA [3]; in the presence of 5 μM SmgGDS-607, RhoA 3 μM, GGTase-I 10 nM, 3H-GGPP 1.8 μM, 4 min", "value": "~ 3 μM"}]}, {"molecule": "protein geranylgeranyltransferase I (from UniProt Q04631 1-377) (complex)", "values": [{"measurement": "Kd", "setting": "[4]", "value": 56, "unit": "nM"}, {"measurement": "Kd", "setting": "[5]", "value": 2200, "unit": "nM"}]}, {"molecule": "RhoA G14V: constitutively active mutant, predominantly bound to GTP", "values": [{"measurement": "co-immunoprecipitation of SmgGDS", "setting": "SmgGDS", "value": "did not co-immunoprecipitate detectable amounts of SmgGDS"}]}, {"molecule": "Nc1nc2c(ncn2[C@@H]2O[C@H](COP(=O)(O)OP(=O)(O)O)[C@@H](O)[C@H]2O)c(=O)[nH]1", "note": "[GDP]", "values": [{"measurement": "effect of GDP on GGTase-I activity for RhoA", "setting": "GGTase-I [2]; 20 μM GDP without SmgGDS-607, RhoA 3 μM, GGTase-I 10 nM, 3H-GGPP 1.8 μM, 4 min", "value": "does not affect GGTase-I activity for RhoA"}, {"measurement": "effect of nucleotide on initial rate of RhoA geranylgeranylation", "setting": "GGTase-I [2]", "value": "No difference was observed"}, {"measurement": "effect of nucleotide on endpoint level of incorporated isoprenoid", "setting": "GGTase-I [2]", "value": "no significant difference"}, {"measurement": "FTase activity for farnesylation of H-Ras", "setting": "FTase [6]", "value": "unaffected"}]}, {"molecule": "SmgGDS-607 (from UniProt P52306-1 1-607) (natural protein)", "values": [{"measurement": "Kd", "setting": "[4]", "value": 1900, "unit": "nM"}, {"measurement": "Kd", "setting": "[7]", "value": "> 16000", "unit": "nM"}]}, {"molecule": "dansyl-GCVLL", "values": [{"measurement": "kcat", "setting": "GGTase-I [1]; peptide substrate dansyl-GCVLL", "value": 0.051, "unit": "s⁻¹"}]}, {"molecule": "dansyl-GCLVL [dansyl GCLVL]", "values": [{"measurement": "Km", "setting": "GGTase-I [8]; [13]", "value": "1.9 ± 0.8", "unit": "µM"}, {"measurement": "kcat", "setting": "GGTase-I [8]; [13]", "value": "0.046 ± 0.009", "unit": "s⁻¹"}]}, {"molecule": "RhoA (natural protein)", "values": [{"measurement": "Kd", "setting": "[9]", "value": 77, "unit": "nM"}, {"measurement": "Kd", "setting": "[10]", "value": 249, "unit": "nM"}]}, {"molecule": "Nc1nc2c(ncn2[C@@H]2O[C@H](COP(=O)(O)OP(=O)(O)OP(O)(O)=S)[C@@H](O)[C@H]2O)c(=O)[nH]1", "note": "[GTPγS]", "values": [{"measurement": "Kd", "setting": "RhoA [11]", "value": 160, "unit": "nM"}]}, {"molecule": "RhoA T19N: dominant negative mutant of RhoA, predominantly nucleotide-free in cells", "values": [{"measurement": "co-immunoprecipitation of SmgGDS-607", "setting": "SmgGDS; versus wildtype RhoA", "value": "co-immunoprecipitates greater amounts of SmgGDS-607 than wildtype RhoA"}]}, {"molecule": "GCVLS", "values": [{"measurement": "Kd", "setting": "FTase [12]", "value": 58, "unit": "nM"}]}, {"molecule": "B1", "values": [{"measurement": "Kd", "setting": "SmgGDS-558", "value": "> 40000", "unit": "nM"}]}, {"molecule": "B2", "values": [{"measurement": "effect on GGTase-I activity with peptide substrate", "setting": "GGTase-I [8]", "value": "not significantly altered"}]}, {"molecule": "B3", "values": [{"measurement": "Ki", "setting": "RhoA (human)", "value": 85, "unit": "nM"}]}, {"molecule": "B4", "values": [{"measurement": "inhibition of RhoA prenylation catalyzed by GGTase-I (overall statement)", "setting": "RhoA [3]; in vitro radiolabel incorporation assay", "value": "completely inhibits RhoA prenylation"}, {"measurement": "effect on GGTase-I activity with peptide substrate", "setting": "GGTase-I [8]", "value": "not significantly altered"}]}]}
